Laboratory results reported in ChEMBL document CHEMBL1240337, “Identification of proteases that regulate erythrocyte rupture by the malaria parasite Plasmodium falciparum” (Nat Chem Biol, 2008).
Activity calls are given as the source filed them. The rule behind the calls is not given here.

Columns and labels:
[1] = Cytotoxicity against african green monkey BSC1 cells after 24 hrs by celltiter glo assay; format: cell-based; details: chlorocebus aethiops, bsc-1, 24 h
Procedure, shortened: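 BSC-1 African green monkey kidney epithelial cells exposed to compounds; viability read by CellTiter-Glo luminescence.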

[2] = tested on: Plasmodium falciparum; experiment: Antiplasmodial activity against Plasmodium falciparum schizont infected in human erythrocytes assessed as effect on schizont morphology at 1 to 50 uM after 24 by propidium iodide staining-based FACS analysis; format: functional, organism-based
[3] = tested on: Plasmodium falciparum; experiment: Antiplasmodial activity against Plasmodium falciparum schizont infected in human erythrocytes assessed as effect on parasite ring-to-schizont morphology at 1 to 50 uM after 24 by propidium iodide staining-based FACS analysis; format: functional, organism-based
[4] = tested on: Plasmodium falciparum; experiment: Antiplasmodial activity against Plasmodium falciparum infected in human erythrocytes assessed as blockade of parasite-mediated rupture of erythrocytes by Giemsa staining; format: functional, organism-based
Procedure, shortened: (§1)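 Giemsa-stained thin blood films were read from schizonts exposed at 36 h post invasion to 10 µM inhibitor, to assess rupture and morphology.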

[5] = tested on: Plasmodium falciparum; experiment: Antiplasmodial activity against Plasmodium falciparum infected in human erythrocytes assessed as effect on parasite morphology by Giemsa staining; format: functional, organism-based; procedure, shortened: as §1
[6] = biological target: T1, Protease, putative (Plasmodium falciparum 3D7) (UniProt Q8I1Y2); experiment: Inhibition of Plasmodium falciparum 3D7 PFD0230c by fluorescence spectrophotometry
T1 sequence (whole entry): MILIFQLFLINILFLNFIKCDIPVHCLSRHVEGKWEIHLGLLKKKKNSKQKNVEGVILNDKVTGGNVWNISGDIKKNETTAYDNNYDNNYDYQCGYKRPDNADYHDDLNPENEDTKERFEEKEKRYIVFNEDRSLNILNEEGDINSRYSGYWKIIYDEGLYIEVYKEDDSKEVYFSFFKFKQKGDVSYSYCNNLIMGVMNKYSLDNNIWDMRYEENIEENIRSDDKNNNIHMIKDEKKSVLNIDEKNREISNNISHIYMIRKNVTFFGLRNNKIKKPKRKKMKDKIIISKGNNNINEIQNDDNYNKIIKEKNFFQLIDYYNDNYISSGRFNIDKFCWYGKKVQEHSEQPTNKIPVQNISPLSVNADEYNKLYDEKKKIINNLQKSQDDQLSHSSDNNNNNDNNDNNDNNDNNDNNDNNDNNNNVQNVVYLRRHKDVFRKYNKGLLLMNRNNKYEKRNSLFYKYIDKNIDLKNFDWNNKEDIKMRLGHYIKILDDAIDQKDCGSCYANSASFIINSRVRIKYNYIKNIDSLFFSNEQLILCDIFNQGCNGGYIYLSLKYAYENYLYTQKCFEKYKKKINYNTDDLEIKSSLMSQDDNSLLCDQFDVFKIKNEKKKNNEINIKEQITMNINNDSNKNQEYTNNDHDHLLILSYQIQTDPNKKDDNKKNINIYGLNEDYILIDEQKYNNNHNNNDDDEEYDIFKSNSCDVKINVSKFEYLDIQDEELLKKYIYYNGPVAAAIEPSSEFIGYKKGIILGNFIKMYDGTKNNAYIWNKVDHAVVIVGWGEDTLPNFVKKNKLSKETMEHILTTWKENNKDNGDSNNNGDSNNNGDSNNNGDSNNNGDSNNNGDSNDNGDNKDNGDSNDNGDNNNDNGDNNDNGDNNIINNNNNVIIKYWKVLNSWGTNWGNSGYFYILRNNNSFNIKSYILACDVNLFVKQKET

[7] = biological target: T2, Preprocathepsin c, putative (Plasmodium falciparum 3D7) (UniProt Q8I0V1); experiment: Inhibition of Plasmodium falciparum 3D7 PFL2290w by fluorescence spectrophotometry
T2 sequence (whole entry): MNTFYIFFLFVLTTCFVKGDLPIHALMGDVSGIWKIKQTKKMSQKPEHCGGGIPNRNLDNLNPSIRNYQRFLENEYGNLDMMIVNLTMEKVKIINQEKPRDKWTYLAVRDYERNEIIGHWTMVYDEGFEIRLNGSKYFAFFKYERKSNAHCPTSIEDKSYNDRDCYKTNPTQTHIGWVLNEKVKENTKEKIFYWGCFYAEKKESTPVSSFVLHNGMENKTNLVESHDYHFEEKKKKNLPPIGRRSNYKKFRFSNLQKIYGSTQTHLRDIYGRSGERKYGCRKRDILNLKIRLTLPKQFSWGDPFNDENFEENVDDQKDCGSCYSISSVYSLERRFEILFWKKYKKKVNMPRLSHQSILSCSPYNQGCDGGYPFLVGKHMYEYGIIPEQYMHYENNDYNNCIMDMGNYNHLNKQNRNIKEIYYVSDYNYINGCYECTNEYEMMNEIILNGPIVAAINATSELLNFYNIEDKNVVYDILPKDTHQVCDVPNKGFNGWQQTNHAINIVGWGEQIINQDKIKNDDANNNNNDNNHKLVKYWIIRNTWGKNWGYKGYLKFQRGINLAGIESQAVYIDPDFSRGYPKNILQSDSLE

[8] = biological target: T3, Cysteine proteinase falcipain-1 (Plasmodium falciparum 3D7) (UniProt Q8I6V0); experiment: Inhibition of Plasmodium falciparum 3D7 falcipain-1 by fluorescence spectrophotometry
T3 sequence (whole entry): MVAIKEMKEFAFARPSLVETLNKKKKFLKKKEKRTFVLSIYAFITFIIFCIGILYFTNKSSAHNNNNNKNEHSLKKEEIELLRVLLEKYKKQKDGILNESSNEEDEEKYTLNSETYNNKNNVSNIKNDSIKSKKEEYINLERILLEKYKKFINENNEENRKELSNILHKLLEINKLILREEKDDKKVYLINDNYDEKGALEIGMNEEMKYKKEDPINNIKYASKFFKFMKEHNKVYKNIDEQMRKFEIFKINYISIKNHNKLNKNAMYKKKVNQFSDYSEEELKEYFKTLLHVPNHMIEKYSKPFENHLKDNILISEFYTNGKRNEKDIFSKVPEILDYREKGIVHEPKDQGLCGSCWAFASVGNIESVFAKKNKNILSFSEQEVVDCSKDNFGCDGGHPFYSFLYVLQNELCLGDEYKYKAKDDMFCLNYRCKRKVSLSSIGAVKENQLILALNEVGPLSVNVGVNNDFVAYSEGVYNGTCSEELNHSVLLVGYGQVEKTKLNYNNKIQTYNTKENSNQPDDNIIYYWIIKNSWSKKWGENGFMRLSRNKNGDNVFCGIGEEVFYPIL

| Compound | Activity [1] | Activity [2] | Activity [3] | Activity [4] | Activity [5] | inhibition [6] | inhibition [7] | inhibition [8] |
| --- | --- | --- | --- | --- | --- | --- | --- | --- |
| CCC[C@H](N)C(=O)N[C@H](/C=C/S(=O)(=O)c1ccccc1)CCc1ccccc1 | Non-toxic | inactive | inactive | Active | inactive | Active | inactive | Active |
| C[C@H](N)C(=O)N[C@H](/C=C/S(=O)(=O)c1ccccc1)CCc1ccccc1 | Non-toxic | inactive | inactive | Active | inactive | Active | inactive | Active |
